Measured values: ChEMBL document CHEMBL1132108, “Design, synthesis, and activity of a series of pyrrolidine-3-carboxylic acid-based, highly specific, orally active ET(B) antagonists containing a diphenylmethylamine acetamide side chain” (J Med Chem, 1999)

What was measured:
[1] = Oral bioavailability; assay type: ADME, organism-based; settings: eutheria, in vivo
Procedure, shortened: (§1)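 Rats dosed at 5 mg/kg by intravenous injection and by oral gavage. Time course of plasma drug levels compared between the two routes to give half-life and AUC0-∞. Oral bioavailability F is calculated from the two routes.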

[2] = Half life (5 mg/kg) when administered orally; assay type: ADME, organism-based; settings: in vivo, po; procedure, shortened: as §1
[3] = Total drug exposure (5 mg/kg) when administered intravenously; assay type: ADME, organism-based; settings: in vivo, iv; procedure, shortened: as §1
Endothelin-1 receptor = molecular target: T1, Endothelin-1 receptor (Homo sapiens, UniProt P25101); assay: Binding ability determined by the displacement of [125I]ET1 from the human endothelin A receptor
T1 sequence (P25101 whole entry): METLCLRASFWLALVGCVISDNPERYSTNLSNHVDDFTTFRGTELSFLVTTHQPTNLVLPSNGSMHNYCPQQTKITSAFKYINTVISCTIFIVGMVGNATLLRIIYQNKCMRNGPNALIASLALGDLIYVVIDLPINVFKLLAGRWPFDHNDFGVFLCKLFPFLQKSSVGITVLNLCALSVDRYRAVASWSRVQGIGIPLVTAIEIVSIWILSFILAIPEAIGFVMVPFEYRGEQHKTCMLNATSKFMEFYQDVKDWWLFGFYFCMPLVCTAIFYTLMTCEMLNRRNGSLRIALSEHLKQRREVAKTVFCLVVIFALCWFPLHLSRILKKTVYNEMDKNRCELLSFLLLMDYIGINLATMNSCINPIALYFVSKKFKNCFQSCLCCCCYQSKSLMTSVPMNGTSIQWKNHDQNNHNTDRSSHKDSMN

[4] = Half life (5 mg/kg) when administered intravenously; assay type: ADME, organism-based; settings: in vivo, iv; procedure, shortened: as §1
[5] = Total drug exposure (5 mg/kg) when administered orally; assay type: ADME, organism-based; settings: in vivo, po; procedure, shortened: as §1
[6] = molecular target: T2, Endothelin receptor type B (Homo sapiens, UniProt P24530); assay: Binding ability determined by the displacement of [125 I]ET-3 from the human Endothelin B receptor
T2 sequence (P24530 whole entry): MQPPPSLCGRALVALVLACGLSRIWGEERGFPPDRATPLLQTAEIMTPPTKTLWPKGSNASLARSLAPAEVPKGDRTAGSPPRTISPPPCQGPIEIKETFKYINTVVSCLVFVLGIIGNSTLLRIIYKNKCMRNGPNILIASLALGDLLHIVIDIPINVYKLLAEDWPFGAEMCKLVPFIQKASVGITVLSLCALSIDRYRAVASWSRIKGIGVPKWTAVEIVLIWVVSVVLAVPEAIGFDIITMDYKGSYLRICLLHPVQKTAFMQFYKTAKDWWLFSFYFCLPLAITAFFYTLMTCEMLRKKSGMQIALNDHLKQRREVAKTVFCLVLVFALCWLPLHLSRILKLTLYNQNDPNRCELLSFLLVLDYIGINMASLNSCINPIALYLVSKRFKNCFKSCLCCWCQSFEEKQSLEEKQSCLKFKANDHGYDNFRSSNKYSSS

[7] = molecular target: Endothelin receptor, ET-A/ET-B (Homo sapiens) (UniProt P24530+P25101); assay: Ratio of binding affinity towards human endothelin receptor type A to human endothelin receptor type B (hETA to hETB); assay type: protein assay

bioavailability [1] [%]	half-life [2] [h]	AUC [3] [ng·h/mL]	IC50 (Endothelin-1 receptor) [nM]	half-life [4] [h]	AUC [5] [ng·h/mL]	IC50 [6] [nM]	Ratio [7]	Structure (SMILES)
24	4.8	3030	51700	1.8	730	1.9		Cc1ccccc1C(NC(=O)CN1C[C@H](c2ccc3c(c2)OCO3)[C@@H](C(=O)O)[C@@H]1c1ccc(OCCOC(C)C)cc1)c1ccccc1C.O=C(O)C(F)(F)F (stereo in doubt; form 1)
			16			18	0.89	COc1ccc([C@H]2[C@H](C(=O)O)[C@@H](c3ccc4c(c3)OCO4)CN2CC(=O)NC(C)c2ccccc2C)cc1 (stereo partly specified)
			122			31	3.94	COc1ccc([C@H]2[C@H](C(=O)O)[C@@H](c3ccc4c(c3)OCO4)CN2CC(=O)NC(c2ccccc2)c2cc(C)ccc2C)cc1 (stereo partly specified)
			1			2.6	0.38	CCC(NC(=O)CN1C[C@H](c2ccc3c(c2)OCO3)[C@@H](C(=O)O)[C@@H]1c1ccc(OC)cc1)c1ccccc1 (stereo partly specified)
			8.8			0.94	9.36	COc1ccc([C@H]2[C@H](C(=O)O)[C@@H](c3ccc4c(c3)OCO4)CN2CC(=O)NC(c2ccccc2)C(C)(C)C)cc1 (stereo partly specified)
			199			108	1.84	COc1ccc([C@H]2[C@H](C(=O)O)[C@@H](c3ccc4c(c3)OCO4)CN2CC(=O)NCC(c2ccccc2)c2ccccc2)cc1
			322			0.71	454	CC(C)OCCOc1ccc([C@H]2[C@H](C(=O)O)[C@@H](c3ccc4c(c3)OCO4)CN2CC(=O)NC(c2ccccc2)C(C)(C)C)cc1 (stereo partly specified)
			100			6.6	15.2	CCc1ccccc1C(NC(=O)CN1C[C@H](c2ccc3c(c2)OCO3)[C@@H](C(=O)O)[C@@H]1c1ccc(OC)cc1)c1ccccc1CC
			2.5			1.1	2.27	CCC(CC)C(NC(=O)CN1C[C@H](c2ccc3c(c2)OCO3)[C@@H](C(=O)O)[C@@H]1c1ccc(OC)cc1)c1ccccc1 (stereo partly specified)
			432			744	0.58	COc1ccc([C@H]2[C@H](C(=O)O)[C@@H](c3ccc4c(c3)OCO4)CN2CC(=O)NC(c2ccccc2)(c2ccccc2)c2ccccc2)cc1
			63.5			3.4	18.7	COc1ccc([C@H]2[C@H](C(=O)O)[C@@H](c3ccc4c(c3)OCO4)CN2CC(=O)NC(c2ccccc2)c2ccccc2C)cc1 (stereo partly specified)
			3.9			47	0.08	COc1ccc([C@H]2[C@H](C(=O)O)[C@@H](c3ccc4c(c3)OCO4)CN2CC(=O)NC(Cc2ccccc2)c2ccccc2)cc1 (stereo partly specified)
			1.6			5	0.32	CCCCC(NC(=O)CN1C[C@H](c2ccc3c(c2)OCO3)[C@@H](C(=O)O)[C@@H]1c1ccc(OC)cc1)c1ccccc1 (stereo partly specified)
			5.5			20	0.28	COc1ccc([C@H]2[C@H](C(=O)O)[C@@H](c3ccc4c(c3)OCO4)CN2CC(=O)NC(C)c2ccccc2)cc1 (stereo partly specified)
			14300			3.3	4320	CCc1ccccc1C(NC(=O)CN1C[C@H](c2ccc3c(c2)OCO3)[C@@H](C(=O)O)[C@@H]1c1ccc(OCCOC(C)C)cc1)c1ccccc1C (stereo partly specified)
			0.7			2.1	0.33	COc1ccc([C@H]2[C@H](C(=O)O)[C@@H](c3ccc4c(c3)OCO4)CN2CC(=O)NC(c2ccccc2)C(C)C)cc1 (stereo partly specified)

bioavailability [1] [%]	half-life [2] [h]	AUC [3] [ng·h/mL]	IC50 (Endothelin-1 receptor) [nM]	half-life [4] [h]	AUC [5] [ng·h/mL]	IC50 [6] [nM]	Ratio [7]	Structure (SMILES)
			749			6.1	123	CCc1ccccc1C(NC(=O)CN1C[C@H](c2ccc3c(c2)OCO3)[C@@H](C(=O)O)[C@@H]1c1ccc(OC)cc1)c1ccccc1C (stereo partly specified)
			45.9			8.1	5.67	COc1ccc([C@H]2[C@H](C(=O)O)[C@@H](c3ccc4c(c3)OCO4)CN2CC(=O)NC(c2ccccc2)c2ccccc2)cc1
			20600			1.7		COCCOc1ccc([C@H]2[C@H](C(=O)O)[C@@H](c3ccc4c(c3)OCO4)CN2CC(=O)NC(c2ccccc2C)c2ccccc2C)cc1 (stereo in doubt; form 1) [listing 1 of 2 here]
							16000	COCCOc1ccc([C@H]2[C@H](C(=O)O)[C@@H](c3ccc4c(c3)OCO4)CN2CC(=O)NC(c2ccccc2C)c2ccccc2C)cc1 (stereo in doubt; form 2)
8	0.55	2500	27000	2.9	200	1.7		COCCOc1ccc([C@H]2[C@H](C(=O)O)[C@@H](c3ccc4c(c3)OCO4)CN2CC(=O)NC(c2ccccc2C)c2ccccc2C)cc1.O=C(O)C(F)(F)F (stereo in doubt; form 2)
			13.6			3.4	4	COc1ccc([C@H]2[C@H](C(=O)O)[C@@H](c3ccc4c(c3)OCO4)CN2CC(=O)NC(CC(C)C)c2ccccc2)cc1 (stereo partly specified)
							12100	COCCOc1ccc([C@H]2[C@H](C(=O)O)[C@@H](c3ccc4c(c3)OCO4)CN2CC(=O)NC(c2ccccc2C)c2ccccc2C)cc1 (stereo in doubt; form 1) [listing 2 of 2 here]
							27200	Cc1ccccc1C(NC(=O)CN1C[C@H](c2ccc3c(c2)OCO3)[C@@H](C(=O)O)[C@@H]1c1ccc(OCCOC(C)C)cc1)c1ccccc1C (stereo in doubt; form 1)
							23400	Cc1ccccc1C(NC(=O)CN1C[C@H](c2ccc3c(c2)OCO3)[C@@H](C(=O)O)[C@@H]1c1ccc(OCCOC(C)C)cc1)c1ccccc1C (stereo in doubt; form 2) [listing 1 of 2 here]
			77400			3.3		Cc1ccccc1C(NC(=O)CN1C[C@H](c2ccc3c(c2)OCO3)[C@@H](C(=O)O)[C@@H]1c1ccc(OCCOC(C)C)cc1)c1ccccc1C (stereo in doubt; form 2) [listing 2 of 2 here]
			1230			600	2.05	COc1ccc([C@H]2[C@H](C(=O)O)[C@@H](c3ccc4c(c3)OCO4)CN2CC(=O)NC2c3ccccc3-c3ccccc32)cc1
			131			5	26.2	COc1ccc([C@H]2[C@H](C(=O)O)[C@@H](c3ccc4c(c3)OCO4)CN2CC(=O)NC(CC(C)(C)C)c2ccccc2)cc1 (stereo partly specified)
			488			2.2	222	COCCOc1ccc([C@H]2[C@H](C(=O)O)[C@@H](c3ccc4c(c3)OCO4)CN2CC(=O)NC(c2ccccc2)C(C)(C)C)cc1 (stereo partly specified)
			161			1.1	146	COc1ccc([C@H]2[C@H](C(=O)O)[C@@H](c3ccc4c(c3)OCO4)CN2CC(=O)NC(c2ccccc2C)c2ccccc2C)cc1
			3.7			7.3	0.51	CCCC(NC(=O)CN1C[C@H](c2ccc3c(c2)OCO3)[C@@H](C(=O)O)[C@@H]1c1ccc(OC)cc1)c1ccccc1 (stereo partly specified)
